This note sets out measurements from ChEMBL document CHEMBL5214966, “Discovery of BT8009: A Nectin-4 Targeting Bicycle Toxin Conjugate for the Treatment of Cancer” (J Med Chem, 2022).

The target of data set [1] is T1, Nectin-4 (Homo sapiens, UniProt Q96NY8).
T1 sequence (Q96NY8 whole entry): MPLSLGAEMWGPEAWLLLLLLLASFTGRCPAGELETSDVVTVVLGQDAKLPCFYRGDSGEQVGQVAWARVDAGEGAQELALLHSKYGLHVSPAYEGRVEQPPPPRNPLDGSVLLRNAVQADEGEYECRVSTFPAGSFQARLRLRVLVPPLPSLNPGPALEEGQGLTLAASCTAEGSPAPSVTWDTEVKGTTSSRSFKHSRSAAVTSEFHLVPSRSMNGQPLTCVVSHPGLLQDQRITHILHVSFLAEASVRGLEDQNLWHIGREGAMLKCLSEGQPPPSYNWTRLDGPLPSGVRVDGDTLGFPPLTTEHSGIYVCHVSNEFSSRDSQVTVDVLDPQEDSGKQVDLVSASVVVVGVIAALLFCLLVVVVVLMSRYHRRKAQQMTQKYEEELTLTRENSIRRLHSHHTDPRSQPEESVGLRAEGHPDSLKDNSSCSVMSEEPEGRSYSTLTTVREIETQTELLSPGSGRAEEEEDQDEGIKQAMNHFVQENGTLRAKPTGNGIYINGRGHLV
The experiment in a line: Displacement of tracer from C-terminal FLAG-tagged human Nectin-4 (32 to 349 residues) expressed in baculovirus infected sf9 cells assessed as inhibition constant measured at 5 to 10 mins interval for 60 mins by fluorescence polarization assay. For orientation: In fluorescence polarisation assays a small probe gives low polarisation when free and higher when bound to something large.

A short description of data set [2]: Thermodynamic solubility of the compound in phosphate buffer at pH 7.4. The data set is classed as physicochemical. The following applies: read-out: Therm_solubility. In outline: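 Thermodynamic solubility measured in phosphate buffer at pH 7.4, expressed in mg/mL.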
Data set [3] can be described thus: Stability in mouse plasma assessed as half life measured upto 24 hrs by LC-MS/MS analysis. The class given is ADME, cell-free.
The nature of data set [4]: Stability in human plasma assessed as half life measured upto 24 hrs by LC-MS/MS analysis. The class given is ADME, cell-free.
The subject of data set [5] is MDA-MB-468. The experiment in a line: Antitumor activity against human MDA-MB-468 cells xenografted in Balb/c mouse model assessed as tumor regression 5 mg/kg, iv administered as bolus injection once weekly for 18 days and measured upto 42 days. The class given is functional, organism-based. The settings on record: time <= 42.0 day. Summed up:
(§1)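 Dosing regimens were 3 mg/kg once weekly, 3 mg/kg twice weekly, or 5 mg/kg once weekly. Dosing ran 18 days. After dosing stopped, the 5 mg/kg once-weekly group was followed to day 42. Read-out was tumour growth/regression.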
For orientation: Xenograft models place foreign cells or tissue in a host animal.

The nature of data set [6]: Plasma protein binding in human LC/MS/MS analysis. The class given is ADME, cell-free. The settings on record: read-out: PPB (converted).
Data set [7] concerns MDA-MB-468. The experiment in a line: Antitumor activity against human MDA-MB-468 cells xenografted in Balb/c mouse model assessed as tumor regression at 3 mg/kg, iv twice weekly or 5 mg/kg, iv once weekly administered as bolus injection for 18 days. The settings on record: dose 3-5 mg/kg, time 18.0 day. The class given is functional, organism-based. In outline: as §1
Data set [8] in a line: Plasma protein binding in mouse by LC/MS/MS analysis. The class given is ADME, cell-free. The settings on record: read-out: PPB (converted).
The nature of data set [9]: Volume of distribution at steady state in mouse at 3 mg/kg, iv administered as bolus injection. The data set is classed as ADME, organism-based. The following applies: in vivo, read-out: Vdss. In outline:
(§2)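 Mouse pharmacokinetics after a single 3 mg/kg IV bolus. Terminal half-life, plasma clearance (mL/min/kg) and steady-state volume of distribution (L/kg) were derived from plasma levels.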

The subject of data set [10] is MDA-MB-468. The experiment in a line: Antitumor activity against human MDA-MB-468 cells xenografted in Balb/c mouse model assessed as tumor regression at 3 mg/kg, iv administered as bolus injection once weekly for 18 days. The class given is functional, organism-based. The settings on record: time 18.0 day. In outline: as §1
Data set [11] in a line: Half life in mouse at 3 mg/kg, iv administered as bolus injection. The data set is classed as ADME, organism-based. The settings on record: in vivo. Summed up:
as §2

A short description of data set [12]: Clearance in mouse plasma at 3 mg/kg, iv administered as bolus injection. The class given is ADME, organism-based. Summed up:
as §2

A short description of data set [13]: Toxicity in Balb/c mouse assessed as drug tolerability at 3 to 5 mg/kg, iv administered as bolus injection measured upto 42 days. The data set is classed as organism-based. The following applies: in vivo, 1008 h, dose 3-5 mg/kg, time < 42 day. Summed up: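 Doses were 3 mg/kg once or twice weekly and 5 mg/kg once weekly over 18 days, with one group monitored to day 42.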

Each structure is given as a SMILES string. Values after ≈ are worked out from the molar mass of the structure shown. Active and inactive are the calls of the source. No cut-off for these calls is given here. *1 amine or outer side, *2 acyl side, *3 side chain or, on linkers, in order; H or OH if unused. Where a SMILES comes first, the peptide text is derived from it. Bridges are numbered along the chain shown (N, C = ends). [ ]: non-standard residue; d: D form. TATA = O=C(CC[*:1])N1CN(C(=O)CC[*:2])CN(C(=O)CC[*:3])C1 A value given as a limit tells only on which side of the number the result lay.

With `CC[C@H](C)[C@@H]1NC(=O)[C@@H]2CCCN2C(=O)[C@H](Cc2c[nH]c3ccccc23)NC(=O)[C@H](CO)NC(=O)[C@H](Cc2c[nH]c3ccccc23)NC(=O)[C@H](CC(N)=O)NC(=O)[C@H](CCCCN)NC(=O)[C@H](CCSC)NC(=O)[C@@H]2CSCCC(=O)N3CN(CN(C3)C(=O)CCSC[C@@H](NC(C)=O)C(=O)N3CCC[C@H]3C(=O)N[C@@H](Cc3ccccc3)C(=O)NCC(=O)N2)C(=O)CCSC[C@@H](C(=O)N[C@H](C(=O)N[C@@H](CC(N)=O)C(=O)N[C@@H](CCCCN)C(N)=O)[C@@H](C)O)NC(=O)[C@H](Cc2c[nH]c3ccccc23)NC1=O` (Ac-[dC]PFGCMKNWSWPIWCTNK-NH2; linker 1-5-15 via TATA), the Ki in data set [1] was determined as 13.5 nM. For the same compound, the solubility thermodynamic in [2] stood at 4400 µg/mL (≈ 1770 µM). Besides, the half-life in data set [3] was 2.2 h; in data set [4], > 24 h.
Consider `CC[C@H](C)[C@@H]([C@H](CC(=O)N1CCCC1[C@@H](OC)[C@H](C)C(=O)N[C@@H](C)[C@H](O)c1ccccc1)OC)N(C)C(=O)[C@@H](NC(=O)[C@H](C(C)C)N(C)C(=O)OCc1ccc(NC(=O)[C@H](CCCNC(N)=O)NC(=O)[C@@H](NC(=O)CCCC(=O)NCCC(=O)N(C)CC(=O)N(C)CC(=O)N(C)CC(=O)N(C)CC(=O)N(C)CC(=O)N(C)CC(=O)N(C)CC(=O)N(C)CC(=O)N(C)CC(=O)N(C)CC(=O)N[C@@H](C)N[C@@H](CCCCNC(=N)N)C(=O)N[C@@H](CC(=O)O)C(=O)N[C@H]2CSCCC(=O)N3CN4CCC(=O)SC[C@H](NC(=O)[C@H](CC(C)C)NC(=O)[C@@H]5CCCN5C(=O)[C@H](CC(N)=O)NC(=O)[C@H](C(C)C)NC(=O)[C@H](CC(C)C)NC(=O)C5C[C@@H](O)CN5C2=O)C(=O)N[C@@H](CC(C)C)C(=O)N[C@@H](Cc2c[nH]cn2)C(=O)N2CCCC2C(=O)N[C@@H](CC(=O)O)C(=O)N[C@@H](Cc2c[nH]c5ccccc25)C(=O)N[C@@H](Cc2c[nH]c5ccccc25)C(=O)NC(CCCCNC(=N)N)C(=O)N[C@H](C(N)=O)CSCCC(=O)N(C4)C3)C(C)C)cc1)C(C)C` (stereo partly specified), for which, in data set [2], the solubility thermodynamic came to 800 µg/mL (≈ 175 µM). The outcome in [5], in data set [7] and in data set [10] was Active. Further, the values for the fraction unbound in [6] and in data set [8] were 0.207 and 0.118, respectively. Besides, the half-life was 4.4 h in [3], > 57.8 h in data set [4] and 1 h in data set [11]. Further, the Vd in [9] came out at 0.25 L/kg. Moreover, the clearance in data set [12] was determined as 3.5 mL/min/kg. Also, in data set [13], the Activity entry is “Non-Toxic”.

As a reminder, the Ki is the dissociation constant of the complex between target and ligand, obtained from inhibition or displacement. A word on the half-life: it is how long it takes for the measured level to halve. By clearance is commonly meant the volume of plasma or blood freed of the substance per unit of time. A low value points to inefficient removal.
